The source of these data is ChEMBL document CHEMBL4038334, “Coumarin versus Chromone Monoamine Oxidase B Inhibitors: Quo Vadis?” (J Med Chem, 2017).

The target of series [1] is T1, Amine oxidase [flavin-containing] B (Homo sapiens, UniProt P27338).
T1 sequence (P27338 whole entry): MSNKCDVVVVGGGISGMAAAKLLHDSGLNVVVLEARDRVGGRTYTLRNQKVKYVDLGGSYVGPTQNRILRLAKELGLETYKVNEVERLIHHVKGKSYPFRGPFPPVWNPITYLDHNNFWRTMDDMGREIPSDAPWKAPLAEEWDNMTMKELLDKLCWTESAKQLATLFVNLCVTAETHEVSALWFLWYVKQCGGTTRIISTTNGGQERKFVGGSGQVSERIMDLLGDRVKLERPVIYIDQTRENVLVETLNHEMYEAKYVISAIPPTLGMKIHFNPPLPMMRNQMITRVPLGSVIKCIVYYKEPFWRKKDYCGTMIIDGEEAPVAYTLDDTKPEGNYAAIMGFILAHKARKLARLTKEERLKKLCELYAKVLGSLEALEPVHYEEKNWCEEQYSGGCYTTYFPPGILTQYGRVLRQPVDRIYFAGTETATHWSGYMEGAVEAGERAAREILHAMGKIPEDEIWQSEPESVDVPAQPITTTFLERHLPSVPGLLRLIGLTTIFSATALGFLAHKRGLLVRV
The series can be described thus: biochemical. It counts as cell-based.

Series [2] addresses T2, Amine oxidase [flavin-containing] A (Homo sapiens, UniProt P21397).
T2 sequence (P21397 whole entry): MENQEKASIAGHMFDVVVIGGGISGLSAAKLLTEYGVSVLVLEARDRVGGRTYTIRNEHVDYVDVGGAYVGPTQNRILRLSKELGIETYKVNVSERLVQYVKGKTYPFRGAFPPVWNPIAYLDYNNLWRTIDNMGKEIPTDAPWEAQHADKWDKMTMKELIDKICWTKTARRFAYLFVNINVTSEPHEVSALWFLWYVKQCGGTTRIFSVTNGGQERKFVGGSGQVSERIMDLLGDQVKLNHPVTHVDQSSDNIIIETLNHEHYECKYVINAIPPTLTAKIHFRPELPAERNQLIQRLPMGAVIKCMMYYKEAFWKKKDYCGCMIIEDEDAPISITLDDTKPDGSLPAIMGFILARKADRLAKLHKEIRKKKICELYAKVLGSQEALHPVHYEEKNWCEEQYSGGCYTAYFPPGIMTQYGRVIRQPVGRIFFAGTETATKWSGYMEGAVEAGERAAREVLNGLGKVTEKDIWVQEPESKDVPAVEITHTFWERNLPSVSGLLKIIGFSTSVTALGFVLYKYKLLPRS
Put plainly: Inhibition of human recombinant microsomal MAOA expressed in baculovirus infected BTI-TN-5B1- 4 cells using p-tyramine as substrate assessed as decrease in H2O2 production at 100 uM after 15 mins by amplex red-based fluorescence assay. Conditions: 0.25 h; call rule not given here.

For the next series, the species on record is Homo sapiens. The series can be described thus: Selectivity index, ratio of IC50 for human recombinant microsomal MAOA to IC50 for human recombinant microsomal MAOB.
Series [3] deals with T1, Amine oxidase [flavin-containing] B. Put plainly: Noncompetitive inhibition of human recombinant microsomal MAOB expressed in baculovirus infected BTI-TN-5B1- 4 cells using p-tyramine as substrate assessed as decrease in H2O2 production by Lineweaver-Burk plot analysis. In a few lines:
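Substrate-dependent kinetic experiments on hMAO-B. Inhibition mode was read from Lineweaver-Burk plots, and Ki was calculated from the corresponding Dixon plots.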

Series [4] shares this target. The series can be described thus: Binding affinity to human recombinant microsomal MAOB expressed in baculovirus infected BTI-TN-5B1- 4 cells assessed as decrease in H2O2 production at 12.5 nM after 15 mins by amplex red-based fluorescence assay. Conditions: 0.25 h, 0.0125 µM.
For series [5] the target is unchanged. Put plainly: Reversible inhibition of human recombinant microsomal MAOB expressed in baculovirus infected BTI-TN-5B1- 4 cells assessed as decrease in H2O2 production at 12.5 nM after 60 mins by amplex red-based fluorescence assay. The conditions noted are these: 1 h, 0.0125 µM.
The target is the same in series [6]. Put plainly: Reversible inhibition of human recombinant microsomal MAOB expressed in baculovirus infected BTI-TN-5B1- 4 cells assessed as decrease in H2O2 production at 40 nM after 15 mins by amplex red-based fluorescence assay. Conditions: 0.25 h, 0.04 µM.

Regarding `Cc1ccc2occ(C(=O)Nc3cccc(Cl)c3)c(=O)c2c1`, the midpoint of inhibition in series [1], the IC50, lay at 0.0042 µM. For the same molecule, the “inhibition (INH)” value in series [2] was “Not Active”; in series [5], “Active”. The Ratio IC50 in the series listed under Homo sapiens is more than 23800. For the same molecule, the Ki (usually a dissociation constant, usually derived from enzyme kinetics or from competition with a known ligand) in series [3] came out at 0.00269 µM. Besides, the result in series [4] was Active.

Regarding `Cc1ccc(NC(=O)c2coc3ccc(C)cc3c2=O)cc1`, the IC50 (in general, the point on the concentration scale where inhibition reaches its midpoint) in series [1] is 0.152 µM. Further, the “inhibition (INH)” value in series [2] is “Not Active”. Moreover, the Ratio IC50 in the series filed under Homo sapiens is more than 660.

`COc1ccc2occ(C(=O)Nc3cccc(Cl)c3)c(=O)c2c1`: inhibition in series [1] was half-maximal at 0.00394 µM (IC50). Further, the “inhibition (INH)” value in series [2] was “Not Active”. Also, the Ratio IC50 in the series listed under Homo sapiens was more than 25400.

For `COc1ccc2occ(C(=O)Nc3ccc(O)cc3)c(=O)c2c1`, in series [1], the IC50 turned out to be 0.674 µM. In addition, the “inhibition (INH)” value in series [2] is listed as “Not Active”. Further, the Ratio IC50 in the series filed under Homo sapiens is more than 148.

`COc1ccc2oc(=O)c(C(=O)Nc3cccc(Cl)c3)cc2c1` had an IC50 in series [1] of 0.00903 µM. Further, the “inhibition (INH)” value in series [2] was “Not Active”. Further, the Ratio IC50 in the series filed under Homo sapiens was more than 11100.

Turning to `Cc1ccc2oc(=O)c(C(=O)Nc3ccc(Cl)cc3)cc2c1`, the midpoint of inhibition in series [1], the IC50, lay at 0.0111 µM. Moreover, in series [2], the “inhibition (INH)” value is “Not Active”. Besides, in the series listed under Homo sapiens, the Ratio IC50 was more than 9030.

In the case of `Cc1ccc2occ(C(=O)Nc3cccc(O)c3)c(=O)c2c1`, in series [1], the IC50 is 0.0782 µM. In series [2], the “inhibition (INH)” value is recorded as “Not Active”. The Ratio IC50 in the series filed under Homo sapiens is more than 1280.

On to `COc1ccc2oc(=O)c(C(=O)Nc3cccc(O)c3)cc2c1`, for which the IC50 in series [1] was determined as 0.229 µM. Moreover, in series [2], the “inhibition (INH)” value was “Not Active”. Besides, the Ratio IC50 in the series filed under Homo sapiens was more than 447.

`Cc1ccc2occ(C(=O)Nc3ccc(Cl)cc3)c(=O)c2c1` returned an IC50 in series [1] of 0.0454 µM. Moreover, in series [2], the “inhibition (INH)” value is recorded as “Not Active”. In addition, the Ratio IC50 in the series listed under Homo sapiens was more than 2200.

With `COc1ccc2occ(C(=O)Nc3ccc(Cl)cc3)c(=O)c2c1`, the midpoint of inhibition in series [1], the IC50, lay at 0.0103 µM. For the same molecule, in series [2], the “inhibition (INH)” value is recorded as “Not Active”. Further, the Ratio IC50 in the series filed under Homo sapiens was more than 9700.

As for `C[C@H](NCc1ccc(OCc2cccc(F)c2)cc1)C(N)=O` [SAFINAMIDE], the results for the “inhibition (INH)” value in series [2] and in series [6] were “Not Active” and “Active”, respectively.

For `COc1ccc2occ(C(=O)Nc3ccc(C)cc3)c(=O)c2c1`, in series [1], half-maximal inhibition (IC50) was put at 0.211 µM. Further, the “inhibition (INH)” value in series [2] is “Not Active”. Also, in the series filed under Homo sapiens, the Ratio IC50 is more than 474.

With `Cc1ccc2occ(C(=O)Nc3ccc(O)cc3)c(=O)c2c1`, inhibition in series [1] was half-maximal at 0.513 µM (IC50). Moreover, in series [2], the “inhibition (INH)” value is “Not Active”. Further, the Ratio IC50 in the series listed under Homo sapiens was more than 195.

The molecule `COc1ccc2oc(=O)c(C(=O)Nc3ccc(Cl)cc3)cc2c1` showed an IC50 in series [1] of 0.0189 µM. The “inhibition (INH)” value in series [2] was “Not Active”. Besides, the Ratio IC50 in the series listed under Homo sapiens was more than 5290.

In series [1], `Cc1ccc2occ(C(=O)Nc3ccccc3)c(=O)c2c1` had an IC50 of 0.0214 µM. Besides, in series [2], the “inhibition (INH)” value is “Not Active”. Also, the Ratio IC50 in the series listed under Homo sapiens is more than 4680.

In series [1], `Cc1cccc(NC(=O)c2cc3cc(C)ccc3oc2=O)c1` registered an IC50 of 0.00752 µM. Further, the “inhibition (INH)” value in series [2] is listed as “Not Active”. The Ratio IC50 in the series listed under Homo sapiens was more than 13300.

In series [1], `Cc1ccc2oc(=O)c(C(=O)Nc3cccc(O)c3)cc2c1` came in with an IC50 of 0.0454 µM. For the same molecule, in series [2], the “inhibition (INH)” value is “Not Active”. Further, the Ratio IC50 in the series filed under Homo sapiens was more than 2200.

In series [1], `Cc1ccc2oc(=O)c(C(=O)Nc3cccc(Cl)c3)cc2c1` gave an IC50 of 0.00507 µM. The “inhibition (INH)” value is given as “Not Active” in series [2] and “Active” in series [5]. Further, the Ratio IC50 in the series listed under Homo sapiens is more than 19700. Moreover, the Ki in series [3] stood at 0.00117 µM. Also, the result in series [4] was Active.

Regarding `Cc1ccc2oc(=O)c(C(=O)Nc3ccccc3)cc2c1`, the midpoint of inhibition in series [1], the IC50, lay at 0.0153 µM. Also, the “inhibition (INH)” value in series [2] is on record as “Not Active”. Besides, in the series listed under Homo sapiens, the Ratio IC50 was more than 6530.

`COc1ccc2occ(C(=O)Nc3cccc(O)c3)c(=O)c2c1` had a concentration for half-maximal inhibition (IC50) in series [1] of 0.113 µM. Besides, in series [2], the “inhibition (INH)” value was “Not Active”. The Ratio IC50 in the series listed under Homo sapiens was more than 881.

Take `COc1ccc2oc(=O)c(C(=O)Nc3ccccc3)cc2c1`: in series [1], half-maximal inhibition (IC50) was put at 0.00595 µM. Besides, the “inhibition (INH)” value in series [2] is “Not Active”. Also, in the series listed under Homo sapiens, the Ratio IC50 was more than 16800.

The molecule `Cc1ccc2oc(=O)c(C(=O)Nc3ccc(O)cc3)cc2c1` had an IC50 in series [1] of 0.622 µM. Also, in series [2], the “inhibition (INH)” value is given as “Not Active”. Also, in the series filed under Homo sapiens, the Ratio IC50 was more than 161.

In series [1], `Cc1cccc(NC(=O)c2coc3ccc(C)cc3c2=O)c1` came in with an IC50 of 0.0171 µM. Besides, the “inhibition (INH)” value in series [2] is on record as “Not Active”. Further, in the series filed under Homo sapiens, the Ratio IC50 was more than 5850.

The molecule `COc1ccc2oc(=O)c(C(=O)Nc3cccc(C)c3)cc2c1` returned an IC50 in series [1] of 0.0472 µM. Besides, the “inhibition (INH)” value in series [2] was “Not Active”. For the same molecule, the Ratio IC50 in the series listed under Homo sapiens is more than 2120.

For `COc1ccc2oc(=O)c(C(=O)Nc3ccc(C)cc3)cc2c1`, the IC50 in series [1] came to 0.0194 µM. Besides, in series [2], the “inhibition (INH)” value is reported as “Not Active”. In the series filed under Homo sapiens, the Ratio IC50 was more than 5150.

Molecule `Cc1ccc(NC(=O)c2cc3cc(C)ccc3oc2=O)cc1` returned an IC50 in series [1] of 0.0139 µM. Moreover, the “inhibition (INH)” value in series [2] is “Not Active”. In addition, the Ratio IC50 in the series filed under Homo sapiens is more than 7190.

As to `COc1ccc2occ(C(=O)Nc3cccc(C)c3)c(=O)c2c1`, in series [1], the IC50 is 0.0218 µM. For the same molecule, in series [2], the “inhibition (INH)” value is listed as “Not Active”. For the same molecule, the Ratio IC50 in the series listed under Homo sapiens is more than 4590.

As for `COc1ccc2oc(=O)c(C(=O)Nc3ccc(O)cc3)cc2c1`, the “inhibition (INH)” value in series [2] is on record as “Not Active”.

For the molecule `COc1ccc2occ(C(=O)Nc3ccccc3)c(=O)c2c1`, in series [1], the IC50 came out at 0.0418 µM. Also, the “inhibition (INH)” value in series [2] is recorded as “Not Active”. Moreover, the Ratio IC50 in the series filed under Homo sapiens is more than 2390.
